{"source": "ChEMBL document CHEMBL1671645", "about": "“Pharmacokinetics and absorption of posaconazole oral suspension under various gastric conditions in healthy volunteers” (Antimicrob Agents Chemother, 2009)", "key": {"[1]": {"experiment": "AUC in fasted healthy human at 400 mg administered as single dose suspension coadministered with acidic carbonated beverage", "format": "ADME, organism-based", "details": "plasma", "summary_of_the_method": "(§1)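 This was a four-way crossover in 12 healthy subjects with 7–10 day washouts. Each took one fasting 400 mg oral suspension dose, with 12 oz ginger ale and/or esomeprazole 40 mg once each morning on days −2 to 1, with dosing on day 1. Plasma was sampled 0–168 h and measured by LC-MS/MS (LLOQ 5.00 ng/ml). Analysis was noncompartmental, with CL/F = dose/AUC_I and V/F = (CL/F)/K.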"}, "[2]": {"experiment": "Half life in healthy human at 400 mg administered as single dose suspension coadministered with nutritional supplement and 10 mg metoclopramide", "format": "ADME, organism-based", "details": "in vivo", "summary_of_the_method": "(§2)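 Single oral suspension dose with nutritional supplement, alone or with metoclopramide 10 mg orally three times daily on the day before and the day of dosing; three-way crossover, 7–10-day washout. EDTA plasma predose to 168 h, LC-MS/MS (LLOQ 5.00 ng/ml). t1/2 = ln(2)/K from terminal slope; Tmax median.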"}, "[3]": {"experiment": "Half life in healthy human at 200 mg QID, po administered as suspension for 7 days coadministered with nutritional supplement", "format": "ADME, organism-based", "details": "in vivo", "summary_of_the_method": "(§3)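 Healthy volunteers given oral suspension (40 mg/ml) for 7 days, fasted or with nutritional supplement (Boost); four-way crossover, 14–21-day washout, nonfat snacks ≤800 cal/day allowed. On day 7 only the morning dose was given; plasma sampled predose to 168 h after it. LC-MS/MS (LLOQ 5.00 ng/ml). t1/2 = ln(2)/K from log-linear terminal slope; Tmax as median.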"}, "[4]": {"test_system": "Homo sapiens", "experiment": "Toxicity in healthy human assessed as adverse events at 400 mg administered as single dose suspension coadministered with nutritional supplement and 10 mg metoclopramide", "format": "organism-based", "details": "in vivo", "summary_of_the_method": "(§4)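 Healthy volunteers monitored for adverse events, vital signs, clinical laboratory values and 12-lead ECG. Adverse events tabulated by body system or organ class and severity and summarized by treatment across the crossover regimens.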"}, "[5]": {"experiment": "Half life in fasted healthy human at 400 mg administered as single dose suspension after 20 mins after consumption of high fat meal", "format": "ADME, organism-based", "details": "in vivo", "summary_of_the_method": "(§5)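 Single oral suspension dose in healthy volunteers while fasting, 5 min before, midway through (about 10 min into a 20-min meal), or 20 min after a high-fat meal (approx 50 g fat); four-way crossover, 7–10-day washout. Plasma 0–168 h by LC-MS/MS (LLOQ 5.00 ng/ml). t1/2 = ln(2)/K; Tmax median.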"}, "[6]": {"experiment": "Cmax in fasted healthy human plasma at 400 mg BID, po administered as suspension for 7 days", "format": "ADME, organism-based", "design": "dose 400 mg, route oral", "summary_of_the_method": "(§6)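 Twelve healthy subjects took oral suspension for 7 days as 400 mg BID or 200 mg QID, either fasting or with a Boost-type nutritional supplement, in a crossover with 14–21 day washouts. Nonfat snacks of 800 cal/day or less were allowed. Plasma was sampled 0–168 h after the day-7 morning dose only and analysed by LC-MS/MS. AUC is AUC_τ, normalized to dose.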"}, "[7]": {"experiment": "Half life in fasted healthy human at 400 mg administered as single dose suspension", "format": "ADME, organism-based", "details": "in vivo", "summary_of_the_method": "(§7)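 Single oral suspension dose in fasting healthy volunteers, alone, with 12 oz ginger ale, after esomeprazole 40 mg once each morning days −2 to 1, or both; four-way crossover, 7–10-day washout. EDTA plasma 0–168 h. LC-MS/MS (LLOQ 5.00 ng/ml). t1/2 = ln(2)/K from terminal log-linear regression; Tmax median.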"}, "[8]": {"test_system": "Homo sapiens", "experiment": "Toxicity in healthy human assessed as asthenia at 400 mg BID, po administered as suspension for 7 days coadministered with nutritional supplement", "format": "organism-based", "details": "in vivo, 168 h", "summary_of_the_method": "as §4"}, "[9]": {"experiment": "Half life in fasted healthy human at 400 mg BID, po administered as suspension for 7 days", "format": "ADME, organism-based", "details": "in vivo", "summary_of_the_method": "as §3"}, "[10]": {"experiment": "Cmax in plasma in hematopoietic stem cell transplant recipient human with GVHD and diarrhea", "format": "ADME, organism-based"}, "[11]": {"experiment": "Half life in fasted healthy human at 200 mg QID, po administered as suspension for 7 days", "format": "ADME, organism-based", "details": "in vivo", "summary_of_the_method": "as §3"}, "[12]": {"experiment": "Cmax in healthy human plasma at 400 mg administered as single dose suspension coadministered with nutritional supplement and 10 mg metoclopramide", "format": "ADME, organism-based", "design": "dose 400 mg", "summary_of_the_method": "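A three-way crossover in 13 healthy subjects gave one 400 mg oral suspension dose with a nutritional supplement, either alone, with metoclopramide 10 mg orally three times daily on the day before and the day of dosing, or with a single 4 mg dose of loperamide. Plasma was taken 0–168 h for LC-MS/MS. Analysis was noncompartmental.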"}, "[13]": {"experiment": "Half life in healthy human at 400 mg administered as single dose suspension coadministered with nutritional supplement", "format": "ADME, organism-based", "details": "in vivo", "summary_of_the_method": "as §2"}, "[14]": {"experiment": "Tmax in healthy human at 200 mg QID, po administered as suspension for 7 days coadministered with nutritional supplement", "format": "ADME, organism-based", "details": "in vivo", "summary_of_the_method": "as §3"}, "[15]": {"test_system": "Homo sapiens", "experiment": "Toxicity in healthy human assessed as dizziness at 200 mg QID, po administered as suspension for 7 days coadministered with nutritional supplement", "format": "organism-based", "details": "in vivo, 168 h", "summary_of_the_method": "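Healthy volunteers (n = 12) took oral posaconazole suspension (40 mg/ml) with Boost at each dose for 7 days in a four-way randomized crossover with a 14- to 21-day washout. Subjects stayed fasted throughout, with nonfat snacks up to 800 cal/day allowed. Safety covered adverse events, vital signs, clinical labs and 12-lead ECG, with AEs tabulated by body system and severity per treatment.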"}, "[16]": {"experiment": "Half life in fasted healthy human at 400 mg administered as single dose suspension after consumption of high fat meal", "format": "ADME, organism-based", "details": "in vivo", "summary_of_the_method": "as §5"}, "[17]": {"experiment": "Tmax in healthy human at 400 mg administered as single dose suspension coadministered with nutritional supplement", "format": "ADME, organism-based", "details": "in vivo", "summary_of_the_method": "as §2"}, "[18]": {"experiment": "Cmax in healthy human plasma at 200 mg QID, po administered as suspension for 7 days coadministered with nutritional supplement", "format": "ADME, organism-based", "design": "dose 200 mg, route oral", "summary_of_the_method": "as §6"}, "[19]": {"test_system": "Homo sapiens", "experiment": "Toxicity in healthy human assessed as fatigue at 400 mg administered as single dose suspension coadministered with nutritional supplement and 10 mg metoclopramide", "format": "organism-based", "details": "in vivo", "summary_of_the_method": "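Three-way randomized crossover in 13 healthy volunteers with a 7- to 10-day washout. Each period was one 400-mg oral posaconazole suspension dose with a nutritional supplement. Metoclopramide 10 mg was given orally three times daily on the day before and the day of dosing; loperamide was a single 4 mg. Safety was assessed from adverse events, tabulated by body system and severity per treatment.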"}, "[20]": {"experiment": "Cmax in fasted healthy human plasma at 400 mg administered as single dose suspension 5 mins before consumption of high fat meal", "format": "ADME, organism-based", "design": "dose 400 mg", "summary_of_the_method": "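In a crossover of 12 healthy subjects, each took a single 400 mg oral suspension dose 5 min before, midway through (about 10 min into a 20-min meal), or 20 min after a high-fat meal of about 50 g fat. Plasma was drawn 0–168 h and measured by LC-MS/MS. Parameters are noncompartmental, with AUC to the last measurable time.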"}, "[21]": {"test_system": "Homo sapiens", "experiment": "AUC in healthy human at 400 mg BID, po administered as suspension for 7 days coadministered with nutritional supplement", "format": "ADME, organism-based, Plasma", "details": "in vivo, 168 h", "summary_of_the_method": "as §6"}, "[22]": {"experiment": "Apparent volume of distribution in fasted healthy human at 400 mg administered as single dose suspension", "format": "ADME, organism-based", "details": "in vivo, read-out: Vc/F"}, "[23]": {"experiment": "Half life in fasted healthy human at 400 mg administered as single dose suspension coadministered with proton pump inhibitor", "format": "ADME, organism-based", "details": "in vivo", "summary_of_the_method": "as §7"}, "[24]": {"experiment": "AUC in fasted healthy human at 400 mg administered as single dose suspension", "format": "ADME, organism-based", "details": "plasma"}, "[25]": {"experiment": "Apparent total body clearance in fasted healthy human at 400 mg administered as single dose suspension coadministered with proton pump inhibitor", "format": "ADME, organism-based", "details": "in vivo", "summary_of_the_method": "as §1"}}}
{"smiles": "CC[C@@H]([C@H](C)O)n1ncn(-c2ccc(N3CCN(c4ccc(OC[C@@H]5CO[C@@](Cn6cncn6)(c6ccc(F)cc6F)C5)cc4)CC3)cc2)c1=O", "note": "[POSACONAZOLE]", "values": [{"measurement": "AUC", "setting": "[1]", "result": 9610, "unit": "ng·h/mL"}, {"measurement": "half-life", "setting": "[2]", "result": 27.7, "unit": "h"}, {"measurement": "half-life", "setting": "[3]", "result": 27.8, "unit": "h"}, {"measurement": "Activity", "setting": "[4]", "result": 38, "unit": "%"}, {"measurement": "half-life", "setting": "[5]", "result": 22.6, "unit": "h"}, {"measurement": "Cmax", "setting": "[6]", "result": 982, "unit": "ng/mL"}, {"measurement": "half-life", "setting": "[7]", "result": 27.4, "unit": "h"}, {"measurement": "Activity", "setting": "[8]", "result": 25, "unit": "%"}, {"measurement": "half-life", "setting": "[9]", "result": 25.7, "unit": "h"}, {"measurement": "Cmax", "setting": "[10]", "result": 623, "unit": "ng/mL"}, {"measurement": "half-life", "setting": "[11]", "result": 34.7, "unit": "h"}, {"measurement": "Cmax", "setting": "[12]", "result": 232, "unit": "ng/mL"}, {"measurement": "half-life", "setting": "[13]", "result": 24.3, "unit": "h"}, {"measurement": "Tmax", "setting": "[14]", "result": 4, "unit": "h"}, {"measurement": "Activity", "setting": "[15]", "result": 33, "unit": "%"}, {"measurement": "half-life", "setting": "[16]", "result": 22.6, "unit": "h"}, {"measurement": "Tmax", "setting": "[17]", "result": 5.5, "unit": "h"}, {"measurement": "Cmax", "setting": "[18]", "result": 2160, "unit": "ng/mL"}, {"measurement": "Activity", "setting": "[19]", "result": 15, "unit": "%"}, {"measurement": "Cmax", "setting": "[20]", "result": 274, "unit": "ng/mL"}, {"measurement": "AUC", "setting": "[21]", "result": 80600, "unit": "ng·h/mL"}, {"measurement": "Vd/F", "setting": "[22]", "result": 3580, "unit": "L"}, {"measurement": "half-life", "setting": "[23]", "result": 25.7, "unit": "h"}, {"measurement": "AUC", "setting": "[24]", "result": 5600, "unit": "ng·h/mL"}, {"measurement": "CL/F", "setting": "[25]", "result": 1930, "unit": "mL/min"}]}
